Most compounds without a hit are left out; they make up all but 2.4% or so of the library.
TAG inh: triacylglycerol accumulation inhibition; H9c2 cells, Nile Red lipid (TAG) fluorescence; cells loaded with 200 µM oleic acid; inhibition, % at 12.5 µM; 0.66% of 230,000 active;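 active = pattern-corrected inhibition of lipid staining of at least 50% with the nuclear-stain viability signal not falling by more than 50%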
MC4R antag cAMP: human MC4R antagonism in cAMP assay; P32245; MC4R-expressing cells, MTII-stimulated cAMP, LANCE TR-FRET; inhibition, % at 6.5 µM; 0.48% of 360,000 active; AID 540295;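 active = inhibition above its plate's cutoff, the mean of tested wells on that plate plus 3 SD, cut at about 29% in these data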
Target sequence (P32245 whole entry, looked up): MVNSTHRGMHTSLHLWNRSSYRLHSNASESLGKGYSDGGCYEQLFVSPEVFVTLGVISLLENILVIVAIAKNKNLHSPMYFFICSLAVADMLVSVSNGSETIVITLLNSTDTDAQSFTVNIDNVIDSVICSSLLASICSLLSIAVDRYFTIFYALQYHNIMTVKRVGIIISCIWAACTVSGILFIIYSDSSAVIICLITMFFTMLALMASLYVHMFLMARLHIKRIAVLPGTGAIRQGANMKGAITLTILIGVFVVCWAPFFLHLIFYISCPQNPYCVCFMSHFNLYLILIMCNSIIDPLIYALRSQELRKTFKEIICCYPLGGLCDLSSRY
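Assay system: U2OS-MC4R stable cell line; Also added: Melanotan II; Technique: Eu-cAMP/anti-cAMP TR-FRET, emission 671 nm; Times: 30-min compound, 1-h challenge, 1-h detection, room temperature.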
aDG glyco up: alpha-DG glycosylation activation; Pro5-aDG cells, alpha-DG glycosylation AlphaScreen (IIH6); 0% Pro5, 100% B10-LARGE cell signal; activation, % at 10 µM; 0.22% of 360,000 active;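 active = activation of at least 8% versus controls, or a plate z-score of at least 8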;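 note: Pro5 are CHO cells carrying HIG-tagged alpha-DG that lacks glycosylation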
MC4R barr agon: agonists of human melanocortin 4 receptor (MC4R) beta-arrestin. U2OS MC4R beta-arrestin complementation, luminescence; percent of melanotan II response, DMSO zero. activation, % at 8.9 µM. 0.98% of 360,000 active;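 active = activation above a per-plate cutoff, the mean activation of sample wells on that plate plus 3 SD, cut at about 8% in these data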
NTR1 agonist: agonists of human neurotensin receptor NTR1 | 0.17% of 330,000 active | AID 493036 | NTR1-U2OS beta-arrestin-GFP spot imaging, agonist mode | activation, % at 20 µM;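 active = activation at or above 40% of the spot to cytoplasm intensity ratio, with at least 20 cells analyzed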
TbMetRS inhib: Trypanosoma brucei MetRS inhibition; purified T. brucei MetRS, ATP depletion, Kinase-Glo luminescence; AID 624268; inhibition, % at 11.9 µM; 0.4% of 360,000 active;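 active = inhibition above a per-plate cutoff of the control wells' mean inhibition plus 3 SD, cut at about 5.5% in these data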
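Test system – parasite MetRS enzyme · Reagent – substrates ATP, L-methionine and bulk Escherichia coli tRNA · Doses – 11.9 µM compound single dose, 0.9% DMSO · Times – 15 min enzyme-compound preincubation, 2 h reaction, 10 min detection, 25 °C · Signal – Kinase-Glo luminescence, ATP depletion format · Controls – DMSO-only wells as low control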
Tb MetRS conf: confirmation of Trypanosoma brucei MetRS inhibitors. inhibition, % at 11.9 µM. 93% of 1,400 active. shares compounds with TbMetRS inhib. AID 624412. T. brucei MetRS enzyme, luminescence (ATP depletion); in the data active = inhibition above about 7%
Jurkat cytotox: counter-screen for T. brucei MetRS inhibitors: Jurkat cell cytotoxicity. shares compounds with TbMetRS inhib. Jurkat cells viability, ATP luminescence. inhibition, % at 8.3 µM. 12% of 1,400 active. AID 624413; in the data active = inhibition above about 15%
TbMetRS FP orth: inhibits T. brucei methionyl tRNA synthetase in orthogonal FP test; 44% of 1,400 active; shares compounds with TbMetRS inhib; purified T. brucei MetRS, fluorescence polarization; AID 651607; inhibition, % at 11.9 µM; in the data active = inhibition above about 17%
Numbers stand for hits; i = inactive; nt = not tested or not shown.

SMILES	TAG inh	MC4R antag cAMP	aDG glyco up	MC4R barr agon	NTR1 agonist	TbMetRS inhib	Tb MetRS conf	Jurkat cytotox	TbMetRS FP orth
O=S(=O)(Nc1ccc(S(=O)(=O)Nc2ccccc2)cc1)c1ccccc1	i	i	i	i	i	i	nt	nt	nt
O=c1c2cc(Cl)ccc2[nH]c(=S)n1Cc1ccccn1	nt	i	i	i	i	6.8	16	i	i
CCCc1c(-c2ccc(F)cc2F)ncn1Cc1cccc(-c2ccccc2)c1	nt	nt	i	nt	nt	i	nt	nt	nt
O=C1CC(c2ccc(F)cc2)CC2=C1C(c1ccc([N+](=O)[O-])o1)Nc1ccccc1N2 (configuration not stated)	i	i	i	i	i	6.9	i	i	i
CS(=O)(=O)c1ccc(-c2sc3ccccc3c2C#CCCO)cc1	i	i	i	i	i	i	nt	nt	nt
CCOC(=O)C1=CCN(S(=O)(=O)c2ccccc2Br)C1c1ccc(Cl)c(Cl)c1 (configuration not stated)	nt	nt	i	nt	nt	i	nt	nt	nt
O=C(Nc1cc(F)ccc1F)c1ccc(-n2cncn2)c([N+](=O)[O-])c1	i	i	i	i	i	36	57	i	33
Cc1cc(NC(=O)CCNS(=O)(=O)c2cc(Br)cnc2N)ccc1Br	nt	i	i	i	i	31	47	i	29
CCOC(=O)[C@]12CCCC=C1N(CCc1ccc(OC)c(OC)c1)C(=O)[C@H](CC(=O)NCCCCc1ccccc1)C2	nt	nt	i	nt	nt	i	nt	nt	nt
O=C(NCc1ccncc1)c1cc(C(=O)C2CC2)c[nH]1	i	i	i	i	i	i	nt	nt	nt
Cc1cccc(NC(=O)CCCSc2nc3ccccc3[nH]2)c1	i	i	i	i	i	17	18	i	i
Cc1cc(-c2nn3c(-c4ccccc4)nnc3s2)c2ccccc2n1	nt	i	i	i	i	i	nt	nt	nt
CC(CNC(=S)Nc1cc(F)cc(F)c1)CSc1ccc(Cl)cc1 (configuration not stated)	i	i	i	i	i	12.8	24.8	i	27.5
O=C(CNC(=O)c1ccc(Br)o1)NCc1ccc(Cl)cc1Cl	i	i	i	i	i	18	45	i	i
CCOC(=O)c1c(C)n(C)c2ccc(OCC(O)CN3CCCCCC3)cc12 (configuration not stated)	i	i	i	i	i	i	nt	nt	nt
CN(CC(=O)Nc1ccc(Cl)cc1)CC(=O)Nc1cccc(Br)c1	nt	i	i	i	i	29.9	49.3	i	28.5
Cc1ccc(S(=O)(=O)Nn2c(O)c(C=C3N=c4ccccc4=N3)sc2=S)cc1	i	i	i	i	i	78	93	i	57
O=[N+]([O-])c1[nH]cnc1/C=C/c1ccccc1	i	i	i	i	i	5.6	10	i	i
COC(=O)C(C(=O)OC)c1ccccc1NS(=O)(=O)c1c(C)cc(C)cc1C	nt	nt	i	nt	nt	i	nt	nt	nt
O=C(NCc1ccccc1Cl)c1ccc2c(c1)SC1=NS(=O)(=O)CCN12	i	i	i	i	i	i	nt	nt	nt
COc1cc(Cn2c3ccc(NC(=S)NCc4ccc(C)cc4)cc3c(=O)n2C)ccc1F	i	i	i	i	nt	7.9	27.8	i	i
CCOC(=O)[C@]12Cc3c(cc(OC)c(OC)c3OC)[C@H]1N(Cc1ccccc1)C(=O)c1cc(OC)ccc12	nt	nt	i	nt	nt	i	nt	nt	nt
Cc1ccc(OCC(=O)NNC(=O)c2ccc(-n3cncn3)c([N+](=O)[O-])c2)cc1	i	i	i	i	i	16	41	i	17
O=C(O)c1ccc(N2CCN(Cc3ccc4c(c3)OCO4)CC2)c([N+](=O)[O-])c1	nt	i	i	i	i	7.0	15.5	i	i
CCOc1ccc2[nH]c3c(NCCO)ncnc3c2c1	nt	i	i	i	i	i	nt	nt	nt
SMILES	TAG inh	MC4R antag cAMP	aDG glyco up	MC4R barr agon	NTR1 agonist	TbMetRS inhib	Tb MetRS conf	Jurkat cytotox	TbMetRS FP orth
O=c1[nH]c(=O)n(C2OC(CO)C(O)C2O)c2c1CCCC2 (configuration not stated)	nt	nt	i	nt	nt	i	nt	nt	nt
COc1ccc(CCNC(=O)c2cc3cc(Cl)ccc3nc2N)cc1OC	nt	nt	i	nt	nt	i	nt	nt	nt
O=C(CNC(=O)c1ccccc1)NCC(=O)OCc1ccccc1Cl	nt	i	i	i	i	i	nt	nt	nt
COCCNC(=S)Nc1ccccc1Cc1ccccc1	i	i	i	i	i	i	nt	nt	nt
O=C(OCC(=O)c1c[nH]c2ccccc12)c1ccc(OC(F)F)cc1	i	i	i	i	nt	12.2	30.7	i	29.0
CCOCCCNc1ncnc2c1[nH]c1ccccc12	i	i	i	i	i	54.6	76.4	i	51.6
CC(C)NC(=O)CCCOc1ccc(Cl)cc1Cl	nt	i	i	i	i	6.3	11.0	i	i
N#Cc1nc(COc2ccc(Cl)cc2)oc1NCc1ccc2c(c1)OCO2	i	i	i	i	i	5.7	9.8	i	i
Cc1ccc(N2CC(c3nc4ccccc4[nH]3)CC2=O)c(C)c1 (configuration not stated)	i	i	i	i	i	8.3	9.2	i	i
Cc1cccc(Nc2ncnc(N)c2[N+](=O)[O-])n1	i	i	i	i	i	i	nt	nt	nt
Brc1ccc(-n2c(SCc3nc4ccccc4[nH]3)nnc2-c2ccncc2)cc1	nt	i	i	i	i	27.2	41.9	i	i
COc1cc(CNc2ncnc3c2[nH]c2ccc(C)cc23)cc(OC)c1	i	i	i	i	i	75	84	i	80
CCc1nnc(N/N=C\c2ccc(OC(C)=O)c(OC)c2)n1N	nt	i	i	i	i	6.6	i	i	i
C/C=C/c1ccc(OCCCNC(C)CC)c(OC)c1 (configuration not stated)	i	i	i	i	i	i	nt	nt	nt
O=C(Cc1cccs1)NCc1cc(Cl)cc(Cl)c1	nt	i	i	i	i	56.2	73.5	i	43.9
O=C(COc1ccc(Br)cc1)NNC(=O)c1ccc(-n2cncn2)c([N+](=O)[O-])c1	i	i	i	i	i	20	54	i	23
CC(C)N(C)c1ncnc2c1ncn2[C@H]1CN(CCN2CCOCC2)C[C@@H](CO)O1	i	i	i	i	nt	i	nt	nt	nt
Cc1c(C(=O)NCc2ccccc2)oc2ccc(S(=O)(=O)N3CCC4(CC3)OCCO4)cc12	i	i	i	i	i	i	nt	nt	nt
